Test [1] deals with Influenza A virus (A/Wuhan/359/1995(H3N2)). As to the kind of experiment: Binding affinity to Influenza A virus (A/Wuhan/359/1995 (H3N2)) hemagglutininin by scintillation proximity assay. (In general: SPA uses beads or plates that emit light when radiolabelled molecules are held near them.)
Test [2] concerns Influenza A virus (A/Wyoming/03/2003(H3N2)). As to the kind of experiment: (§1) Binding affinity to Influenza A virus (A/Wyoming/03/2003 (H3N2)) hemagglutininin by avidin-biotin peroxidase complex method. A digest of the protocol: (§2)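 HA was coated at 70 μg/mL overnight at 4 °C and blocked with 1% BSA/PBS. C-terminally biotinylated peptides (5-400 μM) were added for 2 h. After PBS washes, peroxidase-streptavidin was added for 1 h, and o-phenylenediamine colour was read as ΔA at 492 nm, in triplicate. Kd came from a Scatchard plot over 20-200 μM peptide.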

In test [3] the test system is Influenza A virus (A/New Caledonia/20/1999(H1N1)). Put plainly: (§3) Binding affinity to Influenza A virus (A/New Caledonia/20/1999 (H1N1)) hemagglutininin by avidin-biotin peroxidase complex method. A digest of the protocol: as §2
A short description of test [4]: as §1. A digest of the protocol: as §2
A short description of test [5]: as §3. A digest of the protocol: as §2

Activity calls are given as the source filed them. The rule behind the calls is not given here. Where a SMILES comes first, the peptide text is derived from it. The star is where a group is joined. Biotin = O=C1N[C@H]2[C@H](CS[C@H]2CCCCC(=O)*)N1

The values that follow come from ChEMBL document CHEMBL1155549, “Sialic acid-mimic peptides as hemagglutinin inhibitors for anti-influenza therapy” (J Med Chem, 2010).

Broadly, the Kd is a measure of binding affinity in units of concentration. Low readings indicate tighter binding, high ones weaker binding.

As for `CSCC[C@H](NC(=O)[C@@H](NC(=O)[C@@H]1CCCN1C(=O)[C@H](CO)NC(=O)[C@H](CC(C)C)NC(=O)[C@H](CCCNC(=N)N)NC(=O)[C@@H](C)N)[C@@H](C)O)C(=O)N[C@H](C(=O)N[C@@H](Cc1cnc[nH]1)C(=O)N1CCC[C@H]1C(=O)N[C@@H](CC(N)=O)C(=O)NCC(=O)N[C@@H](C)C(=O)N[C@@H](CCC(N)=O)C(=O)N1CCC[C@H]1C(=O)O)C(C)C`, the result in test [1] was Active.

As for `CSCC[C@H](NC(=O)[C@@H](NC(=O)[C@H](CCCNC(=N)N)NC(=O)[C@@H]1CCCN1C(=O)[C@H](C)NC(=O)[C@H](CCCNC(=N)N)NC(=O)[C@H](C)N)[C@@H](C)O)C(=O)N[C@H](C(=O)N[C@@H](Cc1cnc[nH]1)C(=O)N1CCC[C@H]1C(=O)N[C@@H](CCCCN)C(=O)N1CCC[C@H]1C(=O)N[C@@H](C)C(=O)N[C@@H](CCC(N)=O)C(=O)N1CCC[C@H]1C(=O)N[C@@H](CCCCNC(=O)CCCC[C@@H]1SC[C@@H]2NC(=O)N[C@@H]21)C(N)=O)C(C)C` (H-ARAPRTMVHPKPAQPK(Biotin)-NH2), the outcome in test [2] and in test [3] was inactive.

Consider `CC(C)C[C@H](NC(=O)[C@H](CCCNC(=N)N)NC(=O)[C@H](C)N)C(=O)N1CCC[C@H]1C(=O)N[C@@H](CCCNC(=N)N)C(=O)N[C@H](C(=O)N[C@@H](C)C(=O)N[C@H](C(=O)N[C@@H](Cc1cnc[nH]1)C(=O)N1CCC[C@H]1C(=O)N[C@@H](CCCCN)C(=O)N1CCC[C@H]1C(=O)N[C@@H](C)C(=O)N[C@@H](CCC(N)=O)C(=O)N1CCC[C@H]1C(=O)N[C@@H](CCCCNC(=O)CCCC[C@@H]1SC[C@@H]2NC(=O)N[C@@H]21)C(N)=O)C(C)C)[C@@H](C)O` (H-ARLPRTAVHPKPAQPK(Biotin)-NH2), for which the result in test [2] and in test [3] was inactive.

`CSCC[C@H](NC(=O)[C@@H](NC(=O)[C@H](CCCNC(=N)N)NC(=O)[C@@H]1CCCN1C(=O)[C@H](CC(C)C)NC(=O)[C@H](CCCNC(=N)N)NC(=O)[C@H](C)N)[C@@H](C)O)C(=O)N[C@H](C(=O)N[C@@H](Cc1cnc[nH]1)C(=O)N1CCC[C@H]1C(=O)N[C@@H](C)C(=O)N1CCC[C@H]1C(=O)N[C@@H](C)C(=O)N[C@@H](CCC(N)=O)C(=O)N1CCC[C@H]1C(=O)N[C@@H](CCCCNC(=O)CCCC[C@@H]1SC[C@@H]2NC(=O)N[C@@H]21)C(N)=O)C(C)C` (H-ARLPRTMVHPAPAQPK(Biotin)-NH2): the outcome in test [2] and in test [3] was inactive.

Turning to H-ARLPRTMVHPKPAQP-NH2, in test [1], the Activity result was “Dose-dependent effect”. For the same compound, the Kd in test [4] is 22 µM; in test [5], 31 µM.
